Laboratory results taken from ChEMBL document CHEMBL5674883, “The Heterochromatin Landscape in Migrating Cells and the Importance of H3K27me3 for Associated Transcriptome Alterations” (Cells, 2018).

How the values were obtained:
Assay type in all cases: cell-based
[1] = target: T1, RNA polymerase II (Mus musculus) (UniProt P08775+Q8CFI7+P97760+A0A3Q4L2S8+Q80UW8+P61219+P62488+Q923G2+P60898+O08740+Q63871+P62876); assay: Inhibition of RNA polymerase II in mouse B16-F1 migrating cells assessed as fold change in Higd1a-RNA stability at 0.1 mM measured by ChIP-seq analysis relative to control cells
[2] = target: T1, RNA polymerase II (Mus musculus); assay: Inhibition of RNA polymerase II in mouse B16-F1 migrating cells assessed as fold change in Plekha2-RNA stability at 0.1 mM measured by […] analysis relative to control cells
[3] = target: T1, RNA polymerase II (Mus musculus); assay: Inhibition of RNA polymerase II in mouse B16-F1 migrating cells assessed as fold change in Bcap29-RNA stability at 0.1 mM measured by […] analysis relative to control cells
[4] = target: T1, RNA polymerase II (Mus musculus); assay: Inhibition of RNA polymerase II in mouse B16-F1 migrating cells assessed as fold change in Eif2s3x-RNA stability at 0.1 mM measured by […] analysis relative to control cells
Outline: (§1)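 Mouse B16-F1 melanoma cells grown to confluence on fibronectin in DMEM/10% FCS at 37 °C, 7% CO2. Migration induced by multiple scratches and 3 h incubation; unscratched controls. DRB 0.1 mM added 3 h before lysis. RNA from poly A-selected mRNA was sequenced (RNA-seq, three replicates per DRB group). Fold change computed for DRB-treated migrating vs DRB-treated control cells; cutoffs fold change >1.3, FDR <0.05.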

[5] = target: T1, RNA polymerase II (Mus musculus); assay: Inhibition of RNA polymerase II in mouse B16-F1 migrating cells assessed as fold change in Cbx1-RNA stability at 0.1 mM measured by […] analysis relative to control cells
[6] = target: T1, RNA polymerase II (Mus musculus); assay: Inhibition of RNA polymerase II in mouse B16-F1 migrating cells assessed as fold change in Cd2ap-RNA stability at 0.1 mM measured by […] analysis relative to control cells; outline: as §1
[7] = target: T1, RNA polymerase II (Mus musculus); assay: Inhibition of RNA polymerase II in mouse B16-F1 migrating cells assessed as fold change in Agps-RNA stability at 0.1 mM measured by […] analysis relative to control cells
[8] = target: T1, RNA polymerase II (Mus musculus); assay: Inhibition of RNA polymerase II in mouse B16-F1 migrating cells assessed as fold change in Ifit2-RNA stability at 0.1 mM measured by […] analysis relative to control cells; outline: as §1
[9] = target: T1, RNA polymerase II (Mus musculus); assay: Inhibition of RNA polymerase II in mouse B16-F1 migrating cells assessed as fold change in Repin1-RNA stability at 0.1 mM measured by […] analysis relative to control cells
[10] = target: T1, RNA polymerase II (Mus musculus); assay: Inhibition of RNA polymerase II in mouse B16-F1 migrating cells assessed as fold change in Mex3c-RNA stability at 0.1 mM measured by ChIP-seq analysis relative to control cells
[11] = target: T1, RNA polymerase II (Mus musculus); assay: Inhibition of RNA polymerase II in mouse B16-F1 migrating cells assessed as fold change in Efcab7-RNA stability at 0.1 mM measured by ChIP-seq analysis relative to control cells
[12] = target: T1, RNA polymerase II (Mus musculus); assay: Inhibition of RNA polymerase II in mouse B16-F1 migrating cells assessed as fold change in Polr3f-RNA stability at 0.1 mM measured by […] analysis relative to control cells
[13] = target: Histone-lysine N-methyltransferase EZH2 (Mus musculus) (UniProt Q61188); assay: Inhibition of EZH2 in mouse B16-F1 migrating cells assessed as fold change in H3K27me3-dependent regulated Mir22hg-mRNA expression at 3 uM measured by […] analysis relative to control cells
Sequence of Histone-lysine N-methyltransferase EZH2 (Mus musculus) (Q61188 whole entry): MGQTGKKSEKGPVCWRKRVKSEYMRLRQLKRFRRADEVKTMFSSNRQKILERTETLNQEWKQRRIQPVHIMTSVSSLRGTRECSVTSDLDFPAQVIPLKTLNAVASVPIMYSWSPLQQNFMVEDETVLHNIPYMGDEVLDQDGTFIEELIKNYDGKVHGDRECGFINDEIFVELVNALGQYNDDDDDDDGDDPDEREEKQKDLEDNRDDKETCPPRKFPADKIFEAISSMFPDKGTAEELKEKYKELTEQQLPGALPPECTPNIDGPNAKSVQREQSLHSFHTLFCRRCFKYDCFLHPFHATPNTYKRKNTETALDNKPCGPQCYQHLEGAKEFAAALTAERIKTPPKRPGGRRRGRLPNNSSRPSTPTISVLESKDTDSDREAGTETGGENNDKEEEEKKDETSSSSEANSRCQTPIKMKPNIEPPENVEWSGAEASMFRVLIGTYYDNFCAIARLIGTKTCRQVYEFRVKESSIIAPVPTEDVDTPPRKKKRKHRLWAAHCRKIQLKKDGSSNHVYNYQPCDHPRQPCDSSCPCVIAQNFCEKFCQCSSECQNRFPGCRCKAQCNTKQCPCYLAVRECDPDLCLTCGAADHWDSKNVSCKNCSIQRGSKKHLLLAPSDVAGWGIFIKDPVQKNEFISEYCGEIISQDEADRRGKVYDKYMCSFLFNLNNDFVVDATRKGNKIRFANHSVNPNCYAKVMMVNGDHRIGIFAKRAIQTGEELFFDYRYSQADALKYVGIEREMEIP
Outline: (§2)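 Confluent B16-F1 cells on fibronectin-coated plates were scratched at multiple sites, washed once with DMEM and left to migrate 3 h in growth medium (37 °C, 7% CO2); unscratched cells served as control. GSK343 (3 µM) was added 3 h before lysis. Poly A mRNA was sequenced (RNA-seq), with 5 replicates for untreated and 3 for treated cells. Differential expression was called by linear model with batch correction, at FDR <0.05 and fold change ≥1.3.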

[14] = target: Histone-lysine N-methyltransferase EZH2 (Mus musculus) (UniProt Q61188); assay: Inhibition of EZH2 in mouse B16-F1 migrating cells assessed as fold change in H3K27me3-independent regulated Ltbp1-mRNA expression at 3 uM measured by […] analysis relative to control cells; outline: as §2
[15] = target: Histone-lysine N-methyltransferase EZH2 (Mus musculus) (UniProt Q61188); assay: Inhibition of EZH2 in mouse B16-F1 migrating cells assessed as fold change in H3K27me3-independent regulated Fosl2-mRNA expression at 3 uM measured by […] analysis relative to control cells; outline: as §2
[16] = target: Histone-lysine N-methyltransferase EZH2 (Mus musculus) (UniProt Q61188); assay: Inhibition of EZH2 in mouse B16-F1 migrating cells assessed as fold change in H3K27me3-independent regulated Coq10b-mRNA expression at 3 uM measured by […] analysis relative to control cells; outline: as §2
[17] = target: Histone-lysine N-methyltransferase EZH2 (Mus musculus) (UniProt Q61188); assay: Inhibition of EZH2 in mouse B16-F1 migrating cells assessed as fold change in H3K27me3-independent regulated Cep152-mRNA expression at 3 uM measured by ChIP-seq analysis relative to control cells; outline: as §2
[18] = target: Histone-lysine N-methyltransferase EZH2 (Mus musculus) (UniProt Q61188); assay: Inhibition of EZH2 in mouse B16-F1 migrating cells assessed as fold change in H3K27me3-buffered regulated Hs3st1-mRNA expression at 3 uM measured by […] analysis relative to control cells
Outline: (§3)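 Confluent B16-F1 cells on fibronectin-coated plates, cultured at 37 °C and 7% CO2, were scratched at multiple sites to induce migration. They were then held 3 h in growth medium containing 3 µM GSK343, with the inhibitor added 3 h before lysis. Unscratched cells served as controls. Poly A mRNA was analysed by RNA-seq (n=3 GSK343, n=5 controls). Linear models removed batch effects, and buffered genes were those altered only under GSK343 (FDR <0.05, fold change >1.3).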

[19] = target: Histone-lysine N-methyltransferase EZH2 (Mus musculus) (UniProt Q61188); assay: Inhibition of EZH2 in mouse B16-F1 migrating cells assessed as fold change in H3K27me3-buffered regulated Pde4d-mRNA expression at 3 uM measured by ChIP-seq analysis relative to control cells; outline: as §3
[20] = target: Histone-lysine N-methyltransferase EZH2 (Mus musculus) (UniProt Q61188); assay: Inhibition of EZH2 in mouse B16-F1 migrating cells assessed as fold change in H3K27me3-buffered regulated Stk10-mRNA expression at 3 uM measured by ChIP-seq analysis relative to control cells; outline: as §2
[21] = target: Histone-lysine N-methyltransferase EZH2 (Mus musculus) (UniProt Q61188); assay: Inhibition of EZH2 in mouse B16-F1 migrating cells assessed as fold change in H3K27me3-buffered regulated Vegfc-mRNA expression at 3 uM measured by […] analysis relative to control cells; outline: as §2
[22] = target: Histone-lysine N-methyltransferase EZH2 (Mus musculus) (UniProt Q61188); assay: Inhibition of EZH2 in mouse B16-F1 migrating cells assessed as fold change in H3K27me3-buffered regulated Ankrd26-mRNA expression at 3 uM measured by […] analysis relative to control cells; outline: as §3
[23] = target: Histone-lysine N-methyltransferase EZH2 (Mus musculus) (UniProt Q61188); assay: Inhibition of EZH2 in mouse B16-F1 migrating cells assessed as fold change in H3K27me3-buffered regulated Foxa1-mRNA expression at 3 uM measured by […] analysis relative to control cells; outline: as §3
[24] = target: Histone-lysine N-methyltransferase EZH2 (Mus musculus) (UniProt Q61188); assay: Inhibition of EZH2 in mouse B16-F1 migrating cells assessed as fold change in H3K27me3-buffered regulated Snhg5-mRNA expression at 3 uM measured by […] analysis relative to control cells; outline: as §2

## OC[C@H]1O[C@@H](n2cnc3cc(Cl)c(Cl)cc32)[C@H](O)[C@@H]1O
[1]
  log2FC: 0.77
[2]
  log2FC: 0.71
[3]
  log2FC: -0.48
[4]
  log2FC: -0.51
[5]
  log2FC: -0.56
[6]
  log2FC: -0.57
[7]
  log2FC: -0.58
[8]
  log2FC: -0.69
[9]
  log2FC: -0.71
[10]
  log2FC: -0.71
[11]
  log2FC: -0.79
[12]
  log2FC: -0.8

## CCCc1cc(C)[nH]c(=O)c1CNC(=O)c1cc(-c2ccnc(N3CCN(C)CC3)c2)cc2c1cnn2C(C)C
[13]
  log2FC: 0.05
[14]
  log2FC: 1.19
[15]
  log2FC: 0.7
[16]
  log2FC: 0.56
[17]
  log2FC: -0.48
[18]
  log2FC: 0.78
[19]
  log2FC: 0.75
[20]
  log2FC: -0.44
[21]
  log2FC: -0.44
[22]
  log2FC: -0.47
[23]
  log2FC: -0.77
[24]
  log2FC: -0.89
